Assay outcomes as filed in PubChem.
Hits are enriched below; roughly 3.1% of the tested compounds scored in any of these assays.
SENP6 inh: SENP6 protease inhibitors, primary screen, biochemical, luminescence, uHTS | hit rate 1.8% among 330,000 | inhibition, % at 10 µM | Recombinant SENP6 catalytic domain, aminoluciferin luminescence | Sentrin-specific protease 6 (Homo sapiens), Q9GZR1;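 active = inhibition above about 50% at the single tested dose, limit read from the data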
Apaf1 inhib: inhibitors of human Apaf-1 apoptosome, primary screen, biochemical, DEVD-Rh110 fluorescence, uHTS; Apoptotic protease-activating factor 1 (Homo sapiens), O14727; reconstituted apoptosome caspase-3 activity; inhibition, % at 20 µM; hit rate 0.71% among 330,000; AID 489030, 2010; active = inhibition of at least 40% at 20 µM
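Material: reconstituted apoptosome with Apaf-1, cytochrome c, caspase-9, procaspase-3, dATP / Buffer or medium: pH 7.5 Hepes buffer with CHAPS, BSA, DTT / Also added: cytochrome c with DEVD-Rh110 / Schedule: compound with Apaf-1, dATP, procaspase-3 30 min, then 50 min reaction, room temperature / Technique: rhodamine 110 fluorescence at Ex 480/Em 540 nm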
SENP8 block-1: SENP8 protease inhibitors, primary screen, biochemical, luminescence. hit rate 1.2% among 330,000. purified SENP8, Z-RLRGG-aminoluciferin cleavage. Sentrin-specific protease 8 (Homo sapiens), Q96LD8. AID 2540, 2010. inhibition, % at 10 µM; in the data active = inhibition above about 50%
Target sequence (Q96LD8 whole entry, looked up): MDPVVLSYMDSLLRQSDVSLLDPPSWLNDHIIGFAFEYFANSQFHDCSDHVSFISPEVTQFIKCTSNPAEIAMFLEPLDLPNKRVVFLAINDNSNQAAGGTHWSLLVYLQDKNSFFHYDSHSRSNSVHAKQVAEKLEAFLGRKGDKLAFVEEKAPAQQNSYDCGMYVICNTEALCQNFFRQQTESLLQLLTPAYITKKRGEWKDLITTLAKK
SENP8 block-2: human SENP8 protease inhibitors, primary screen, biochemical, fluorescence, Nedd8 protein substrate, uHTS; Sentrin-specific protease 8 (Homo sapiens), Q96LD8; recombinant SENP8; inhibition, % at 20 µM; hit rate 0.64% among 360,000; in the data active = inhibition mostly above about 40%, no sharp cut-off; inactive = mostly below about 27%
SENP7 inh: SENP7 protease inhibitors, primary screen, biochemical, luminescence, uHTS | Sentrin-specific protease 7 (Homo sapiens), Q9BQF6 | recombinant SENP7, Z-RLRGG-aminoluciferin luminescence, 40 min | inhibition, % at 5 µM | hit rate 1.5% among 330,000 | AID 434973, 2010;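 active = inhibition above about 50% at the single test dose, limit read from the data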
Target sequence (Q9BQF6 706-1050 limits assumed): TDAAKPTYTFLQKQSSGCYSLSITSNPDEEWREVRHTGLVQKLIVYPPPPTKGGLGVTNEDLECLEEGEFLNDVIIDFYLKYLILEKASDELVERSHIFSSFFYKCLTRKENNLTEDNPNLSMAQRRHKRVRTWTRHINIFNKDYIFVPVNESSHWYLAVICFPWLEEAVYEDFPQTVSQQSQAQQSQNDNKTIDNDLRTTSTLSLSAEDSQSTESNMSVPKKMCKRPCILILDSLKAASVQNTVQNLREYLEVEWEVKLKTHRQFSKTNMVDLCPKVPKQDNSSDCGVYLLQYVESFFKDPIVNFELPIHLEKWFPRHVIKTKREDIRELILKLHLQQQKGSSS
UBC13 inh: UBC13 polyubiquitin chain formation inhibitors, primary screen, biochemical, TR-FRET, uHTS | Ubiquitin-conjugating enzyme E2 N (Homo sapiens), P61088 | inhibition, % at 20 µM | hit rate 0.47% among 330,000 | AID 485273, 2010; in the data active = inhibition above about 45%, passing the limit was not always enough
SENP8 confirm: SENP8 protease inhibitors, retest, confirmation, biochemical, luminescence, single concentration. shares compounds with SENP7 inh. Recombinant SENP8, Z-RLRGG-aminoluciferin luminescence, 60 min. inhibition, % at 12.5 µM. hit rate 40% among 6,200;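 active = mean inhibition across replicates above about 50%, limit read from the data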
SENP6 confirm: SENP6 protease inhibitors, confirmation, biochemical, luminescence, single concentration | shares compounds with SENP7 inh | recombinant SENP6, Z-RLRGG-aminoluciferin luminescence | inhibition, % at 12.5 µM | hit rate 58% among 6,200
SENP7 conf: SENP7 protease inhibitors, retest, confirmation, biochemical, luminescence, single concentration; shares compounds with SENP7 inh; recombinant SENP7, Z-RLRGG-aminoluciferin luminescence, 40 min; inhibition, % at 12.5 µM; hit rate 69% among 6,200; AID 488917, 2010
Casp3 select: caspase-3 protease inhibitors, confirmation, selectivity assay for SENP inhibitor project, biochemical, single concentration; shares compounds with SENP7 inh; purified caspase-3, Z-DEVD-aminoluciferin luminescence, 60 min; inhibition, % at 12.5 µM; hit rate 60% among 6,200; AID 488918, 2010;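 active = mean inhibition above about 50%, limit read from the data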
SENP luc ctr: luminescence interference (SENP counter-screen); shares compounds with SENP7 inh; Pre-incubated SENP8/Z-RLRGG-aminoluciferin, luciferase luminescence interference; inhibition, % at 12.5 µM; hit rate 39% among 6,200; AID 488919;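 active = mean inhibition above about 50% when retested at one dose, limit read from the data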
Numbers stand for hits; - = inactive; . = no result given.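 The calls were made as follows, unless noted: active = mean inhibition above about 50% in the one-dose retest (limit read from the data); inactive = the rest.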

SMILES | SENP6 inh | Apaf1 inhib | SENP8 block-1 | SENP8 block-2 | SENP7 inh | UBC13 inh | SENP8 confirm | SENP6 confirm | SENP7 conf | Casp3 select | SENP luc ctr
CCCC#Cc1ccc2c(c1)COc1c3ccccc3nn1-2 | 92 | - | 89 | - | 73 | - | 53 | 70 | 90 | 86 | -
COc1cc(/C=C/c2nc3ccccc3c(=O)[nH]2)cc(OC)c1OC | - | - | - | - | - | - | . | . | . | . | .
Cc1ccc(-c2nc3ccc(C(=O)O)cc3nc2-c2ccc(C)cc2)cc1 | - | - | - | - | - | - | . | . | . | . | .
N/C(=N\OC(=O)c1ccccc1Br)c1cccc([N+](=O)[O-])c1 | 85.3 | - | 66.4 | - | 82.3 | - | 59.1 | 52.4 | 83.0 | 50.9 | 66.5
O=c1[nH]c(=S)[nH]c2c1C(c1ccc(Cl)cc1)OC(C1CCCCC1)C2 (stereo not drawn) | . | . | . | - | . | . | . | . | . | . | .
CSCCC(C(=O)Nc1c(C)cccc1C)N1CCC(Cc2ccccc2)CC1 (stereo not drawn) | . | . | . | - | . | . | . | . | . | . | .
CC[C@@H](C)C(NC(=O)OC(C)(C)C)c1cn([C@@H](Cc2ccc(O)cc2)C(=O)N2CCN(C(=O)OC(C)(C)C)CC2)nn1 (stereo partly drawn) | 81.8 | - | - | - | - | - | - | - | - | - | -
c1ccc(NC2=Nc3ccccc3CS2)cc1 | 81.9 | - | 51.5 | - | 77.6 | - | - | 63.4 | 89.5 | 68.6 | -
COc1ccc(OC)c(NC(=O)C2(C)CCN2Cc2ccsc2)c1 (stereo not drawn) | . | . | . | - | . | . | . | . | . | . | .
Clc1ccc(-n2ncc3c(N4CCCCCC4)ncnc32)cc1 | 94 | - | 86 | - | 91 | - | - | 53 | 72 | 57 | -
CC1=C(C(=O)N2CCCCCC2)CC(CC(=O)NCCCCc2ccccc2)C(=O)N1CCC1=CCCCC1 (stereo not drawn) | . | . | . | - | . | . | . | . | . | . | .
COc1ccc(C)cc1-n1c(C)cc(C=O)c1C | - | - | - | - | - | - | . | . | . | . | .
CC(SC(C)C(=O)NN=Cc1cccc(F)c1)C(=O)NN=Cc1cccc(F)c1 (stereo not drawn) | . | . | . | - | . | . | . | . | . | . | .
O=C(c1cc(-c2ccc3c(c2)OCO3)on1)N1CCOCC1 | 67.5 | - | - | - | 56.9 | - | 58.0 | 52.5 | 84.3 | 82.0 | 54.2
Cc1cccc2cc(C#N)c(NCCNC(=O)c3ccccc3)nc12 | . | . | . | - | . | . | . | . | . | . | .
CCc1nc2ccc(C(=O)NCCCN3CCCC3=O)cn2c1N(CC)C(=O)NCCc1ccccc1 | . | . | . | - | . | . | . | . | . | . | .
Cc1ccc(C(=O)ONc2ccc(N=O)cc2)cc1 | 96 | - | 98 | - | 100 | - | - | 101 | 104 | 90 | -
CC(C)COC(=O)N(C)C[C@@H]1OCc2cnnn2CCCC(=O)N([C@H](C)CO)C[C@H]1C | . | . | . | - | . | . | . | . | . | . | .
O=S(=O)(O)c1cc(O)c(N=Nc2ccc(O)cc2O)c2ccccc12 | . | . | . | - | . | . | . | . | . | . | .
COc1cccc(C(O)c2ncc(-c3cccc4ccccc34)[nH]2)c1 (stereo not drawn) | . | . | . | - | . | . | . | . | . | . | .
CCOc1c(Cl)cc(C(=O)Nc2cccc(C(=O)O)c2)cc1Cl | 95 | - | 92 | - | 88 | - | 95 | 96 | 101 | 54 | 96
O=C(NC1CCCCC1)C1c2ccccc2OCC(=O)N1CCc1c[nH]c2ccccc12 (stereo not drawn) | . | . | . | - | . | . | . | . | . | . | .
Cc1nc2cc(NC(=O)c3ccc(Br)s3)ccc2s1 | 70 | - | - | - | 70 | - | - | 51 | 91 | - | -
Nc1ccc(-c2nc3ccc([N+](=O)[O-])cc3[nH]2)cc1 | 50.5 | - | - | - | - | - | - | - | 73.4 | - | -
COC(=O)[C@]12CCCCC=C1N(CCC1=CCCCC1)C(=O)[C@H](CC(=O)NCCCCc1ccccc1)C2 | . | . | . | - | . | . | . | . | . | . | .
SMILES | SENP6 inh | Apaf1 inhib | SENP8 block-1 | SENP8 block-2 | SENP7 inh | UBC13 inh | SENP8 confirm | SENP6 confirm | SENP7 conf | Casp3 select | SENP luc ctr
Cc1nnc(NC(=O)Nc2cccc(Cl)c2)s1 | 56.5 | - | - | - | - | - | - | 51.7 | 62.5 | 56.4 | -
CC1(C(=O)NCCC#N)CCN1C(=O)c1ccccc1CCc1ccccc1 (stereo not drawn) | . | . | . | - | . | . | . | . | . | . | .
Cc1ccc(C(=O)Nc2ccc3nc(C)sc3c2)s1 | - | - | - | - | - | - | . | . | . | . | .
Cc1ccc(-n2nc3cc(C)c(N)cc3n2)cc1 | - | - | - | - | - | - | . | . | . | . | .
CC(=O)c1cnc(Nc2ccccc2)s1 | - | - | - | - | - | - | . | . | . | . | .
COc1cccc(/C=N\NC(=O)C2C(=O)NCC2c2ccccc2)c1O (stereo not drawn) | - | - | - | - | - | - | . | . | . | . | .
O=C(Nc1ccc(OCc2ccccc2)cc1)Nc1ccccc1C(=O)NCCCN1CCOCC1 | 95.1 | - | 95.4 | - | 97.2 | - | 98.5 | 99.5 | 103.4 | 97.9 | 88.3
COc1ccc(-n2ncc3c(N4CCCCC4)ncnc32)cc1 | 96 | - | 93 | - | 98 | - | 95 | 98 | 103 | 96 | 95
CCOC(=O)c1c(N)sc(C(=O)Nc2ccccc2)c1C | 84.3 | - | 73.1 | - | 85.0 | - | - | 80.7 | 97.4 | 83.9 | 83.3
COc1ccccc1CNC(=O)COc1ccccc1C(=O)c1cnn(-c2ccccc2)c1 | 51 | - | - | - | - | - | - | - | 61 | - | -
Nc1ccccc1N=Nc1ccccc1N | 85.9 | - | 77.4 | - | 84.6 | - | 84.8 | 82.8 | 96.4 | 73.1 | 63.6
COc1ccc(Cn2c(O)c(C=Nc3ccc(OC)cc3)c3ccccc3c2=O)cc1 | 58 | - | - | - | - | - | - | - | - | - | -
CCCCN1C(=O)C(=Nc2cccc3cnccc23)c2ccccc21 | 87 | - | - | - | 81 | - | - | - | - | - | -
O=C1NC[C@H](CCCCN2C[C@H](Cc3ccc(O)cc3)N(CCc3ccc(O)cc3)C(=O)C2=O)N(Cc2ccccc2)C1=O | . | . | . | - | . | . | . | . | . | . | .
O=C(Nc1ccc2c(c1)OCO2)c1ccccn1 | 66 | - | 53 | - | 57 | - | 71 | 71 | 88 | 89 | 73
O=C(O)CCNc1ccc(NCCC(=O)O)c2c1C(=O)c1ccccc1C2=O | - | - | - | - | - | - | . | . | . | . | .
